Results on 17 compounds are retold here after ChEMBL document CHEMBL1641571, “Karavilagenin C derivatives as antimalarials” (Bioorg Med Chem, 2011).

The term IC50 denotes the point on the concentration scale where inhibition reaches its midpoint. Read a high IC50 as weaker potency in that assay.

A value given as a limit tells only on which side of the number the result lay.

Data set [1] is described as follows: Selectivity index, ratio of IC50 for human MCF7 cells to IC50 for chloroquine-resistant Plasmodium falciparum Dd2. Format: toxicity, cell-based. The following applies: read-out: Ratio IC50.
For a further data set, the system named is MCF7. The data set is described as follows: Cytotoxicity against human MCF7 cells after 24 hrs by MTT assay. The format is functional, cell-based. The following applies: MCF7, 24 h. The gist of the method: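 MCF-7 breast cancer cells grown in RPMI 1640 with 10% heat-inactivated horse serum, 2 mM L-glutamine and antibiotics, 5% CO2, 37 °C. 2 × 10^4 cells per well exposed to increasing compound concentrations for 24 h at 37 °C. MTT added (5 mg/mL stock), 4 h, then 10% SDS overnight. OD read at 550 nm (ref 630 nm). IC50 from growth inhibition; mean ± SD, three experiments.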
Background: Tetrazolium assays rely on reduction of a dye to a coloured formazan, in cell work by metabolically active cells.

Data set [2] has as its system Plasmodium falciparum. The data set is described as follows: Antimalarial activity against chloroquine-sensitive Plasmodium falciparum 3D7 infected in erythrocytes after 48 hrs by SYBR Green 1-based fluorescence assay. The format is functional, organism-based. The note with it: 3D7, 48 h.
Data set [3] can be described thus: Selectivity index, ratio of IC50 for human MCF7 cells to IC50 for chloroquine-sensitive Plasmodium falciparum 3D7. The format is toxicity, cell-based. The following applies: read-out: Ratio IC50.
In data set [4] the test system is Plasmodium falciparum. Briefly: Antimalarial activity against chloroquine-resistant Plasmodium falciparum Dd2 infected in erythrocytes after 48 hrs by SYBR Green 1-based fluorescence assay. The format is functional, organism-based. The note with it: Dd2, 48 h.

On to `CO[C@H]1C=C2[C@@H](CC[C@H](O)C2(C)C)[C@]2(C)C[C@@H](O)[C@]3(C)[C@@H]([C@H](C)C[C@@H](O)C=C(C)C)CC[C@@]3(C)[C@H]12` [CUCURBALSAMINOL C], for which the selectivity ratio was 0.6 in data set [1] and 0.8 in data set [3]. In addition, the IC50 in the data set with MCF7 worked out at 43.3 µM; in the data set with Plasmodium falciparum [2], 52.7 µM; with Plasmodium falciparum [4] it was 67.6 µM.
Turning to `CO[C@H]1C=C2[C@@H](CC[C@H](O)C2(C)C)[C@]2(C)CC[C@]3(C)[C@@H]([C@H](C)C[C@@H](O)C=C(C)C)CC[C@@]3(C)[C@H]12` [KARAVELAGENIN C], the selectivity ratio in data set [1] came to 1.4; in data set [3] it was 1.6. Further, the IC50 came to 16.7 µM in the data set with MCF7, 10.4 µM in the data set on Plasmodium falciparum [2] and 11.2 µM with Plasmodium falciparum [4].
Consider `CO[C@H]1C=C2[C@@H](CC[C@H](O)C2(C)C)[C@]2(C)CC[C@]3(C)[C@@H]([C@H](C)C[C@H](C=C(C)C)OC(C)=O)CC[C@@]3(C)[C@H]12` [KARAVOATE A], for which the selectivity ratio in data set [1] was 2.5; in data set [3], 3.4. Besides, the IC50 in the data set on MCF7 was found to be 22.9 µM; in the data set on Plasmodium falciparum [2] it was 6.7 µM; in the data set with Plasmodium falciparum [4], 9.2 µM.
Take `CO[C@H]1C=C2[C@@H](CC[C@H](OC(C)=O)C2(C)C)[C@]2(C)CC[C@]3(C)[C@@H]([C@H](C)C[C@H](C=C(C)C)OC(C)=O)CC[C@@]3(C)[C@H]12` [KARAVOATE B]: the selectivity ratio in data set [1] was found to be 126; in data set [3] it was 151. Further, the IC50 in the data set on MCF7 worked out at 68.1 µM; in the data set with Plasmodium falciparum [2], 0.5 µM; in the data set on Plasmodium falciparum [4] it was 0.5 µM.
On to `CCC(=O)O[C@@H](C=C(C)C)C[C@@H](C)[C@H]1CC[C@@]2(C)[C@@H]3[C@@H](OC)C=C4[C@@H](CC[C@H](O)C4(C)C)[C@]3(C)CC[C@]12C` [KARAVOATE C], for which the selectivity ratio in data set [1] turned out to be 0.9; in data set [3] it was 3.7. Besides, the half-maximal inhibitory concentration (IC50) in the data set with MCF7 is 19.1 µM; with Plasmodium falciparum [2], 5.1 µM; in the data set with Plasmodium falciparum [4] it was 22 µM.
For `CCC(=O)O[C@H]1CC[C@@H]2C(=C[C@H](OC)[C@@H]3[C@@]2(C)CC[C@]2(C)[C@@H]([C@H](C)C[C@H](C=C(C)C)OC(=O)CC)CC[C@@]32C)C1(C)C` [KARAVOATE D], the results for the selectivity ratio in data set [1] and in data set [3] were more than 350 and more than 89, respectively. For the same compound, the IC50 was more than 133 µM with MCF7, 1.5 µM in the data set on Plasmodium falciparum [2] and 0.4 µM in the data set with Plasmodium falciparum [4].
For `CCCC(=O)O[C@@H](C=C(C)C)C[C@@H](C)[C@H]1CC[C@@]2(C)[C@@H]3[C@@H](OC)C=C4[C@@H](CC[C@H](O)C4(C)C)[C@]3(C)CC[C@]12C` [KARAVOATE E], in that order: 116, 20.8, 73.8 µM, 3.5 µM and 0.6 µM.
The matching figures for `CCCC(=O)O[C@H]1CC[C@@H]2C(=C[C@H](OC)[C@@H]3[C@@]2(C)CC[C@]2(C)[C@@H]([C@H](C)C[C@H](C=C(C)C)OC(=O)CCC)CC[C@@]32C)C1(C)C` [KARAVOATE F]: more than 15.8, more than 19.4, more than 133 µM, 6.9 µM and 8.4 µM.
Take `CO[C@H]1C=C2[C@@H](CC[C@H](OC(=O)c3ccccc3)C2(C)C)[C@]2(C)CC[C@]3(C)[C@@H]([C@H](C)C[C@H](C=C(C)C)OC(=O)c4ccccc4)CC[C@@]3(C)[C@H]12` [KARAVOATE H]: the values for the selectivity ratio in data set [1] and in data set [3] were more than 4.4 and more than 3.7, respectively. The IC50 in the data set with MCF7 was more than 133 µM; in the data set on Plasmodium falciparum [2], 36.4 µM; with Plasmodium falciparum [4], 30.5 µM.
Turning to `CO[C@H]1C=C2[C@@H](CC[C@H](O)C2(C)C)[C@]2(C)CC[C@]3(C)[C@@H]([C@H](C)C[C@H](C=C(C)C)OC(=O)c4ccc([N+](=O)[O-])cc4)CC[C@@]3(C)[C@H]12` [KARAVOATE I], the selectivity ratio in data set [1] is more than 296; in data set [3] it was more than 51.4. Further, the IC50 was more than 133 µM in the data set on MCF7, 2.6 µM in the data set with Plasmodium falciparum [2] and 0.5 µM in the data set on Plasmodium falciparum [4].
In the case of `CO[C@H]1C=C2[C@@H](CC[C@H](OC(=O)c3ccc([N+](=O)[O-])cc3)C2(C)C)[C@]2(C)CC[C@]3(C)[C@@H]([C@H](C)C[C@H](C=C(C)C)OC(=O)c4ccc([N+](=O)[O-])cc4)CC[C@@]3(C)[C@H]12` [KARAVOATE J], the figures for the selectivity ratio in data set [1] and in data set [3] were more than 6.43 and more than 7.2, respectively. Moreover, the IC50 with MCF7 was more than 133 µM; with Plasmodium falciparum [2], 18.6 µM; in the data set on Plasmodium falciparum [4], 20.7 µM.
For `CO[C@H]1C=C2[C@@H](CC[C@H](O)C2(C)C)[C@]2(C)CC[C@]3(C)[C@@H]([C@H](C)C[C@H](C=C(C)C)OC(=O)c4ccc(Cl)cc4)CC[C@@]3(C)[C@H]12` [KARAVOATE K], the results for the selectivity ratio in data set [1] and in data set [3] were more than 5.7 and more than 10, respectively. In addition, the IC50 is more than 133 µM in the data set on MCF7, 13.3 µM in the data set on Plasmodium falciparum [2] and 23.3 µM in the data set on Plasmodium falciparum [4].
On to `CO[C@H]1C=C2[C@@H](CC[C@H](OC(=O)c3ccc(Cl)cc3)C2(C)C)[C@]2(C)CC[C@]3(C)[C@@H]([C@H](C)C[C@H](C=C(C)C)OC(=O)c4ccc(Cl)cc4)CC[C@@]3(C)[C@H]12` [KARAVOATE L], for which the selectivity ratio in data set [1] was more than 2; in data set [3] it was more than 5.9. For the same compound, the IC50 in the data set with MCF7 is more than 133 µM; in the data set with Plasmodium falciparum [2], 22.5 µM; in the data set with Plasmodium falciparum [4], 66 µM.
The matching figures for `COc1ccc(C(=O)O[C@@H](C=C(C)C)C[C@@H](C)[C@H]2CC[C@@]3(C)[C@@H]4[C@@H](OC)C=C5[C@@H](CC[C@H](O)C5(C)C)[C@]4(C)CC[C@]23C)cc1` [KARAVOATE M]: more than 215, more than 43.6, more than 133 µM, 1.3 µM and 0.6 µM.
The matching figures for `COc1ccc(C(=O)O[C@H]2CC[C@@H]3C(=C[C@H](OC)[C@@H]4[C@@]3(C)CC[C@]3(C)[C@@H]([C@H](C)C[C@H](C=C(C)C)OC(=O)c5ccc(OC)cc5)CC[C@@]43C)C2(C)C)cc1` [KARAVOATE N]: more than 2.8, more than 55.4, more than 133 µM, 2.4 µM and 47.9 µM.
Consider `CO[C@H]1C=C2[C@@H](CC[C@H](O)C2(C)C)[C@]2(C)CC[C@]3(C)[C@@H]([C@H](C)C[C@H](C=C(C)C)OC(=O)/C=C/c4ccccc4)CC[C@@]3(C)[C@H]12` [KARAVOATE O], for which the figures for the selectivity ratio in data set [1] and in data set [3] were more than 5 and more than 20.3, respectively. The IC50 in the data set with MCF7 was more than 133 µM; in the data set with Plasmodium falciparum [2] it was 6.6 µM; in the data set with Plasmodium falciparum [4] it was 26.7 µM.
For the compound `CO[C@H]1C=C2[C@@H](CC[C@H](OC(=O)/C=C/c3ccccc3)C2(C)C)[C@]2(C)CC[C@]3(C)[C@@H]([C@H](C)C[C@H](C=C(C)C)OC(=O)/C=C/c4ccccc4)CC[C@@]3(C)[C@H]12` [KARAVOATE P], the selectivity ratio in data set [1] was more than 2.4; in data set [3], more than 2. Further, the IC50 is more than 133 µM in the data set with MCF7, 65.2 µM with Plasmodium falciparum [2] and 56.6 µM in the data set with Plasmodium falciparum [4].
